Data as given in ChEMBL document CHEMBL1152189, “Beta-C-glycosiduronic acids and beta-C-glycosyl compounds: new PTP1B inhibitors” (Bioorg Med Chem Lett, 2008).

Columns and labels:
[1] = biological target: T1, Tyrosine-protein phosphatase non-receptor type 1 (Homo sapiens) (UniProt P18031); assay: Inhibition of recombinant PTP1B at 20 ug/mL
T1 sequence (whole entry): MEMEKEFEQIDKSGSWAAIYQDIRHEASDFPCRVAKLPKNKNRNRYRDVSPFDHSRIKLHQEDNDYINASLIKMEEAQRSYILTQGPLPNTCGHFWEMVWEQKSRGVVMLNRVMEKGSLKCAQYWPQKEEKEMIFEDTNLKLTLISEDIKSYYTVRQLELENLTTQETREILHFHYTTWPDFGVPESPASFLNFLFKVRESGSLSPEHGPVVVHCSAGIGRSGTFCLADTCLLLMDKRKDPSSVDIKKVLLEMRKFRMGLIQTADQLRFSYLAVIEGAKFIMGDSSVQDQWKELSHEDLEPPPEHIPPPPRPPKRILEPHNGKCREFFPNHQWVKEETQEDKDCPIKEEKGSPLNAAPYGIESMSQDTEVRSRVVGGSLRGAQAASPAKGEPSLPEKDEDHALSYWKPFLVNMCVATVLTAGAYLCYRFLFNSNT
Summary of the method: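 pNPP hydrolysis by recombinant enzyme in 50 mM MOPS pH 6.5 with 2 mM pNPP. Read continuously at 405 nm for 2 min at 30 °C, and initial rate taken from early linear region. Inhibitor tested at 20 μg/mL. Mean of three experiments.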

[2] = biological target: T2, Tyrosine-protein phosphatase non-receptor type 1 (Homo sapiens, UniProt P18031); assay: Inhibition of recombinant PTP1B
T2 sequence (P18031 whole entry): T1 sequence (whole entry)
Summary of the method: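 Recombinant enzyme, 30 nM, with 2 mM pNPP in 50 mM MOPS pH 6.5. Hydrolysis followed continuously at 405 nm for 2 min at 30 °C, and initial rate taken from early linear region. Inhibitor diluted around estimated IC50. IC50 from nonlinear fit of % inhibition vs [I] with Hill equation. Mean of three experiments, SD given.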

`COc1cc([C@@H]2O[C@H](CNC(=O)c3ccccc3C(=O)O)[C@@H](OC(=O)c3ccccc3)[C@H](OC(=O)c3ccccc3)[C@H]2OC(=O)c2ccccc2)c(OC)c2ccccc12` gave an inhibition [1] of 92.1% and an IC50 [2] of 0.77 µM.

`CC(=O)O[C@@H]1[C@@H](OC(C)=O)[C@H](C2=CC(=O)C=CC2=O)O[C@H](CNC(=O)c2ccccc2)[C@H]1OC(C)=O` showed an inhibition [1] of 26.6%.

Molecule `COc1ccc(OC)c([C@@H]2O[C@H](CNC(=O)c3ccccc3)[C@@H](OC(C)=O)[C@H](OC(=O)c3ccccc3)[C@H]2OC(=O)c2ccccc2)c1` has an inhibition [1] of 83.4% and an IC50 [2] of 4.52 µM.

In the case of `COc1ccc(OC)c([C@@H]2O[C@H](COC(C)=O)[C@H](NC(=O)c3ccccc3C(=O)O)[C@H](OC(C)=O)[C@H]2OC(C)=O)c1`, the inhibition [1] is reported as 49.5%.

In the case of `COc1ccc(OC)c([C@@H]2O[C@H](CNC(=O)c3ccccc3)[C@@H](O)[C@H](OC(=O)c3ccccc3)[C@H]2OC(=O)c2ccccc2)c1`, the inhibition [1] is reported as 94.9% and the IC50 [2] is reported as 4.13 µM.

`COc1ccc(OC)c([C@@H]2O[C@H](CNC(=O)c3ccccc3C(=O)O)[C@@H](OC(=O)c3ccccc3)[C@H](OC(=O)c3ccccc3)[C@H]2OC(=O)c2ccccc2)c1` showed an inhibition [1] of 99.7% and an IC50 [2] of 2.44 µM.

With `CC(=O)O[C@@H]1[C@@H](OC(C)=O)[C@H](C2=CC(=O)c3ccccc3C2=O)O[C@H](C(=O)O)[C@H]1OC(C)=O` the inhibition [1] was 83.1% and the IC50 [2] was 15.9 µM.

Work on `O=C(O[C@H]1[C@@H](OC(=O)c2ccccc2)[C@@H](C(=O)O)O[C@@H](C2=CC(=O)c3ccccc3C2=O)[C@@H]1OC(=O)c1ccccc1)c1ccccc1` yielded an inhibition [1] of 99.5% and an IC50 [2] of 1.12 µM.

In the case of `COc1ccc(OC)c([C@@H]2O[C@H](CNC(=O)c3ccccc3)[C@@H](OC(C)=O)[C@H](OC(C)=O)[C@H]2OC(C)=O)c1`, the inhibition [1] is reported as 12.1%.

For `CC(=O)O[C@H]1[C@@H](OC(C)=O)[C@@H](C(=O)O)O[C@@H](C2=CC(=O)C=CC2=O)[C@@H]1OC(C)=O`, the inhibition [1] was 70.3% and the IC50 [2] was 27.6 µM.

`CC(=O)O[C@H]1[C@@H](OC(C)=O)[C@@H](C(=O)O)O[C@@H](C2=CC(=O)c3ccccc3C2=O)[C@@H]1OC(C)=O` gave an inhibition [1] of 88.2% and an IC50 [2] of 16.6 µM.

`CC(=O)O[C@@H]1[C@@H](OC(C)=O)[C@H](C2=CC(=O)C=CC2=O)O[C@H](C(=O)O)[C@H]1OC(C)=O` showed an inhibition [1] of 84.7% and an IC50 [2] of 20.4 µM.

With `COc1cc([C@@H]2O[C@H](CN=[N+]=[N-])[C@@H](OC(=O)c3ccccc3)[C@H](OC(=O)c3ccccc3)[C@H]2OC(=O)c2ccccc2)c(OC)c2ccccc12` the inhibition [1] was 96.5% and the IC50 [2] was 2.36 µM.

Work on `O=C1C=CC(=O)C([C@@H]2O[C@H](CNC(=O)c3ccccc3)[C@@H](O)[C@H](OC(=O)c3ccccc3)[C@H]2OC(=O)c2ccccc2)=C1` yielded an inhibition [1] of 94.1% and an IC50 [2] of 5.27 µM.
